Source: PubChem BioAssay
A selection: hits, their analogues and other compounds. The true share with any hit is near 2.6%.
F508del corr: correctors of CFTR F508del function in bronchial epithelial cells. AID 720511. 350,000 tested, 0.36% active. activity (quench increase), % at 7.58 µM. CFBE cells, YFP halide quenching; stimulated with forskolin plus potentiator P3; % fluorescence drop versus neutral controls;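 active = mean added fluorescence quench of at least 8% versus neutral control, with both replicates also reaching 8%; inconclusive = only one of the mean or replicate conditions met; inactive = mean below 8% and not both replicates reaching 8%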;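 note: cells transiently co-express mutant CFTR-F508del with the halide-sensitive YFP; corrector assay measuring rescue of mutant channel to the surface after 24 h compound exposure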
E-selectin induc: E-selectin induction on HUVECs; HUVEC E-selectin immunofluorescence imaging; normalized: neutral wells 0, TNF-alpha wells 100; activation, % at 7.58 µM; 260,000 tested, 0.37% active;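 active = mean E-selectin-positive cell signal at least 10% of the positive control, reached in at least 60% of replicates, without over 20% cell loss; inconclusive = no rule given, readout overlaps actives, possibly toxicity-flagged; inactive = the rest, including those meeting only one limit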
Target sequence (P16581 whole entry, looked up): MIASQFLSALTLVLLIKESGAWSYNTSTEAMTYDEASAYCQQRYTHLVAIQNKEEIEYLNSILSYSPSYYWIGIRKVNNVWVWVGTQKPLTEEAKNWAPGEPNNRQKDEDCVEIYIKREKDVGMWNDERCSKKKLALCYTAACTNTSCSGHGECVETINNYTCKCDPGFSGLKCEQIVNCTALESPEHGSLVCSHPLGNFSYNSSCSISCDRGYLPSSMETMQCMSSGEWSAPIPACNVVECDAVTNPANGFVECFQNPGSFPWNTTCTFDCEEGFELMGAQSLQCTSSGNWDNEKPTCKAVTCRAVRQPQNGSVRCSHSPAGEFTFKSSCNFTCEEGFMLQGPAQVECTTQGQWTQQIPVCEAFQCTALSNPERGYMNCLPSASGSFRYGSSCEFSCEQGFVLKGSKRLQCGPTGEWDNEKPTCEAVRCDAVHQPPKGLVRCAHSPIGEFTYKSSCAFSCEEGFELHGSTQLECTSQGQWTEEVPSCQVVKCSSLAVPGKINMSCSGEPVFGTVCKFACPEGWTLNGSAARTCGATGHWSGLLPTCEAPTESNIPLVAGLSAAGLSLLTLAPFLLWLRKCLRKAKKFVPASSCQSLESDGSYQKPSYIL
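material = human umbilical vein endothelial cells (HUVEC), E-selectin induction | quantity = 3,000 cells/well | medium = EGM-2 growth medium on 0.1% gelatin-coated wells | technique = immunofluorescence imaging | read-out basis = % PE-positive cells | control set = TNF-alpha positive control, DMSO neutral control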
DENV2 CPE rescue: protects cells from dengue virus 2 cytopathic effect; DENV2-infected cells, cytopathic effect rescue, plate reader; CPE inhibition, % at 9.99 µM; 350,000 tested, 1.7% active; in the data active = CPE inhibition above about 20%, passing the limit was not always enough; inconclusive = no clear call, values can overlap the other calls; tested in BHK-21 cells
INS-1E GSIS act: primary screen for activators of insulin secretion dependent on glucose, INS-1E cells, GLuc reporter luminescence | activation, % at 16.6 µM | INS-1E GLuc reporter insulin secretion, 2-3 h | AID 743287 | 370,000 tested, 0.61% active;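 active = lowest replicate activation of at least 40%, so every replicate reaches that level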
ERAP1 inh: inhibitors of human ERAP1 aminopeptidase; AID 652197; inhibition, % at 10.7 µM; 340,000 tested, 0.15% active; recombinant ERAP1, Leu-AMC fluorescence, 60 min; Q9NZ08;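 active = mean replicate inhibition of at least 30%, or all replicates individually reaching that 30% level; inactive = mean below 30% and not every replicate reaching it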
miR122 inh: miR-122 inhibition in Huh7 cells | Huh7 miR-122 Renilla luciferase sensor, 48 h; neutral wells = 0, positive control = 100 | activation (reporter increase), % at 12.5 µM | 340,000 tested, 0.3% active | AID 602342;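 active = mean replicate activation score at least 90 and every replicate individually at or above 90; inconclusive = only one of the two criteria met; inactive = neither criterion met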;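 note: higher luciferase means less miR-122 activity so hits act as miR-122 inhibitors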
Each line names hits and unclear results; the compound was inactive in the other large screens; ! = a repeat was not active; [ ] = dose if it differs, or a comment.

CCCCn1c(N)c(N(CCOC)C(=O)c2cc(=O)[nH]c3ccccc23)c(=O)[nH]c1=O	DENV2 CPE rescue 73 (no result: E-selectin induc)
CCc1ccc(N(C2C=CS(=O)(=O)C2)S(=O)(=O)c2ccccc2)cc1 (stereo not drawn)	INS-1E GSIS act 86.2 (no result: F508del corr, E-selectin induc, DENV2 CPE rescue, ERAP1 inh)
CCC(c1nnnn1-c1ccc(OC)cc1)N1CCN(C/C=C/c2ccccc2)CC1 (stereo not drawn)	none
C[C@@H]1CCCCO[C@@H](CN(C)S(=O)(=O)c2ccc(Cl)cc2)[C@H](C)CN([C@@H](C)CO)C(=O)c2cc(NS(C)(=O)=O)ccc2O1	none
CCCC(=O)Nc1ccc2c(c1)C(=O)N(C)C[C@@H](OC)[C@@H](C)CN(Cc1ccc(-c3ccccn3)cc1)[C@@H](C)CO2	none (no result: miR122 inh)
O=C(C[C@@H]1CC[C@@H](NC(=O)Cc2ccccn2)[C@@H](CO)O1)NCCc1ccncc1	none
O=C(C1CCC1)N1CC2(C1)[C@@H](c1ccccc1)[C@H](CO)N2C(=O)CC1CC1	none (no result: miR122 inh)
CC=Cc1ccc2n(c1=O)C[C@H]1[C@H](CO)[C@@H](C(=O)NCc3ccccc3F)N(CCC)[C@@H]21 (mixture of isomers)	none (no result: F508del corr, miR122 inh)
CCN(C(=O)c1ccc2c(SCC(=O)O)c3c(nc2c1)CCC3)c1cc(Cl)ccc1OC	DENV2 CPE rescue 50.3 (no result: E-selectin induc)
O=C1NC(=O)C2(CCCCC2C2CCCCC2)N1 (stereo not drawn)	INS-1E GSIS act 62
COc1ccc(C2(C(=O)Nc3nncs3)CCCC2)cc1	none (no result: F508del corr, E-selectin induc, DENV2 CPE rescue, ERAP1 inh)
CO[C@@H]1CN(C)C(=O)c2ccc(NC(=O)Nc3c(C)noc3C)cc2OC[C@H](C)N(CCC(F)(F)F)C[C@H]1C	DENV2 CPE rescue 36.7 (no result: miR122 inh)
O=C(Nc1ccc(F)cc1)Nn1cnnc1	none
Cc1cccc(S(=O)(=O)N2C[C@H](O)COC[C@@H]3O[C@@H](CC(=O)N4CCN(C)CC4)CC[C@H]32)c1	none
CCCCn1c(N)c(N(CCOC)C(=O)c2cc(-c3ccco3)nc3ccccc23)c(=O)[nH]c1=O	none
CCC(=O)Nc1ccc2c(c1)OC[C@@H](C)N(Cc1cccnc1)C[C@@H](C)[C@@H](OC)CN(C)C2=O	none (no result: miR122 inh)
C[C@H]1CN([C@@H](C)CO)C(=O)c2cc(N(C)C)ccc2O[C@H]1CN(C)C(=O)NC1CCCCC1	none
COc1ccccc1C(=O)Nc1ccc2c(c1)nc(CCNC(=O)c1ccco1)n2C	F508del corr 10.4
C[C@@H]1CN([C@@H](C)CO)C(=O)c2cccc(NC(=O)c3ccc(-c4nccs4)cc3)c2O[C@H]1CN(C)Cc1ccc(Oc2ccccc2)cc1	E-selectin induc 71, DENV2 CPE rescue inconclusive
CN1CCN(C(=O)CSc2nc3c(c(=O)n(C)c(=O)n3C)n2C)CC1	none (no result: E-selectin induc)
COc1ccc(C(=O)Nc2ccccc2C(=O)NCC2CCCO2)cc1 (stereo not drawn)	INS-1E GSIS act 52
CCCN1[C@H](CO)[C@H](c2ccc(C3=CCCC3)cc2)[C@H]1CN(C(C)=O)C1CCCC1	none (no result: miR122 inh)
C[C@@H]1CCCCO[C@@H](CN(C)C)[C@H](C)CN([C@H](C)CO)C(=O)c2cc(NC(=O)Nc3ccc(F)cc3)ccc2O1	none
C[C@H]1CCCCO[C@H](CN(C)C(=O)NC2CCCCC2)[C@@H](C)CN([C@@H](C)CO)C(=O)c2cc(NC(=O)Nc3ccc(F)cc3)ccc2O1	DENV2 CPE rescue 31.7 (no result: E-selectin induc, miR122 inh)
C[C@@H]1CCCCO[C@H](CN(C)C(=O)Nc2ccc(F)cc2)[C@@H](C)CN([C@@H](C)CO)C(=O)c2cc(NC(=O)CCCN(C)C)ccc2O1	none (no result: miR122 inh)
CN(C)/C=C1\C=C2C(=O)c3ccccc3N2C1=O	F508del corr 32 (no result: ERAP1 inh)
CCC(CC)CN1CCN=C1Nc1ccccc1	INS-1E GSIS act 59
O=C(Nc1ccc(F)cc1)c1ccccc1NC(=O)C1CCCCC1C(=O)O (stereo not drawn)	none (no result: E-selectin induc, miR122 inh)
CC(=O)Nc1ccc(S(=O)(=O)Nc2cccc(-c3nc4ccccc4o3)c2)cc1	miR122 inh 138 (no result: F508del corr, E-selectin induc, DENV2 CPE rescue, INS-1E GSIS act, ERAP1 inh)
C[C@@H]1CCCCO[C@H](CN(C)CC2CCCCC2)[C@H](C)CN([C@H](C)CO)C(=O)c2cc(NC(=O)Nc3ccccc3)ccc2O1	none
CC1(C(=O)NCc2cccc3ccccc23)CCN1Cc1ccc(OC(F)(F)F)cc1 (stereo not drawn)	INS-1E GSIS act 203
COc1ccc(CCN2CCC(CN3C(=S)NC[C@@H]3Cc3ccccc3)CC2)cc1OC	DENV2 CPE rescue 93.3 (no result: miR122 inh)
Cc1noc(C)c1S(=O)(=O)Nc1ccc2c(c1)C(=O)N([C@@H](C)CO)C[C@H](C)[C@H](CN(C)Cc1ccncc1)OCCCC[C@@H](C)O2	none
CN(C)CC#Cc1ccc([C@H]2[C@@H](CO)N(C(=O)C3CCCC3)[C@H]2C#N)cc1	none (no result: miR122 inh)
CCN(CC)C(=O)c1ccccc1NS(=O)(=O)c1ccc(C)cc1	INS-1E GSIS act 43.2 (no result: F508del corr, E-selectin induc, DENV2 CPE rescue, ERAP1 inh)
COc1cc(NC(=O)CSc2c3c(nc4ccccc24)CCC3)cc(OC)c1OC	DENV2 CPE rescue 70.4
Fc1ccccc1-c1nnc2ccc3ccccc3n12	INS-1E GSIS act 53.2
CCc1cc(Cn2nc(-c3ccccc3)cc2C(=O)NCc2cccc(C(F)(F)F)c2)on1	none (no result: INS-1E GSIS act, miR122 inh)
COCC#Cc1cnc2c(c1)C(=O)N([C@H](C)CO)C[C@H](C)[C@H](CN(C)C(=O)c1cnccn1)O2	none (no result: E-selectin induc)
CCC(=O)N1[C@@H]2c3ccc(C4=CCCC4)c(=O)n3C[C@@H]2[C@@H](CO)[C@@H]1C(=O)NCc1ccc(F)cc1	none
CO[C@H]1CN(C)C(=O)c2ccc(NC(=O)c3cnccn3)cc2OC[C@H](C)N(CC2CC2)C[C@@H]1C	none (no result: miR122 inh)
CCCCCn1c(N(C)Cc2ccccc2)nc2c1c(=O)[nH]c(=O)n2C	INS-1E GSIS act 40
N#Cc1ccc(-c2ccc3c(c2)[C@H]2[C@H](CCN2S(=O)(=O)c2ccccc2F)[C@@H](CO)N3)cc1	F508del corr 15 (no result: ERAP1 inh)
C[C@@H]1CN([C@@H](C)CO)C(=O)c2cc(NC(=O)Cn3cnnn3)ccc2O[C@H]1CN(C)Cc1ccc(C(=O)O)cc1	none (no result: E-selectin induc)
C[C@@](Cc1ccc(O)c(O)c1)(NN)C(=O)O	F508del corr 8.4
